From PubChem BioAssay
In the library only some 2.6% were active in any assay of this set; here they are far more common.
MC4R antag cAMP = blocks human MC4R cAMP signaling; 360,000 compounds, 0.48% hits; P32245; AID 540295; MC4R-expressing cells, MTII-stimulated cAMP, LANCE TR-FRET; inhibition, % at 6.5 µM;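 active = inhibition above its plate's cutoff, the mean of tested wells on that plate plus 3 SD, cut at about 29% in these data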;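 note: 0% = Melanotan II alone and 100% = Melanotan II plus saturating MCL0020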
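System: U2OS-MC4R stable cell line; Technique: Eu-cAMP/anti-cAMP TR-FRET, emission 671 nm; Repeats: single well per compound; Also added: Melanotan II; Dosing: one concentration, 6.5 µM nominal; Schedule: 30-min compound, 1-h challenge, 1-h detection, room temperature.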
MC4R ag barr = human MC4R agonism via beta-arrestin. AID 540308. 360,000 compounds, 0.98% hits. activation, % at 8.9 µM. U2OS MC4R beta-arrestin complementation, luminescence; percent of melanotan II response, DMSO zero;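 active = activation above a per-plate cutoff, the mean activation of sample wells on that plate plus 3 SD, cut at about 8% in these data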
Exocytosis inh = blocks lytic granule exocytosis. inhibition, % at 10 µM. TALL-104 LAMP-1 surface exposure, flow cytometry; cells stimulated with thapsigargin and PMA. 360,000 compounds, 0.66% hits;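 active = inhibition above about 55%, limit read from the data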
hiPSC survival = enhancers of human iPSC single-cell survival | AID 602274 | 360,000 compounds, 0.044% hits | hiPSC single-cell survival, ATPlite luminescence; 100% = ROCK inhibitor wells, 0% = DMSO | survival enhancement, % at 20 µM; in the data active = survival enhancement above about 18%;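 note: cells exposed to compounds for 16 hours before the ATP read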
Tb MetRS inh = Trypanosoma brucei MetRS inhibition; purified T. brucei MetRS, ATP depletion, Kinase-Glo luminescence; inhibition, % at 11.9 µM; 360,000 compounds, 0.4% hits;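 active = inhibition above a per-plate cutoff of the control wells' mean inhibition plus 3 SD, cut at about 5.5% in these data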;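 note: 0% = DMSO wells median and 100% = median of wells with control inhibitor compound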
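technique = Kinase-Glo luminescence, ATP depletion format | system = purified MetRS (methionyl-tRNA synthetase) enzyme from Trypanosoma brucei | timing = 15 min preincubation, 2 h reaction, all 25 °C | evaluation = percent inhibition versus plate control medians | dosing = single dose, 11.9 µM final nominal, 0.9% final DMSO | also added = substrates ATP, L-methionine and bulk Escherichia coli tRNA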
ABCB6 inh 2 = inhibitors of human ABC transporter ABCB6 | Q9NP58 | K562-ABCB6 porphyrin accumulation, flow cytometry, 1 h; active compounds read low | fluorescence ratio to DMSO, % at 10 µM | 360,000 compounds, 0.19% hits | AID 602162;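 active = fluorescence ratio to DMSO below 75%, the collection mean minus 3 SD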;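 note: signal is porphyrin accumulated inside mitochondria; 100% equals median channel fluorescence of DMSO control wells; lower ratio means ABCB6 inhibition with less porphyrin fluorescence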
Target sequence (Q9NP58 whole entry, looked up): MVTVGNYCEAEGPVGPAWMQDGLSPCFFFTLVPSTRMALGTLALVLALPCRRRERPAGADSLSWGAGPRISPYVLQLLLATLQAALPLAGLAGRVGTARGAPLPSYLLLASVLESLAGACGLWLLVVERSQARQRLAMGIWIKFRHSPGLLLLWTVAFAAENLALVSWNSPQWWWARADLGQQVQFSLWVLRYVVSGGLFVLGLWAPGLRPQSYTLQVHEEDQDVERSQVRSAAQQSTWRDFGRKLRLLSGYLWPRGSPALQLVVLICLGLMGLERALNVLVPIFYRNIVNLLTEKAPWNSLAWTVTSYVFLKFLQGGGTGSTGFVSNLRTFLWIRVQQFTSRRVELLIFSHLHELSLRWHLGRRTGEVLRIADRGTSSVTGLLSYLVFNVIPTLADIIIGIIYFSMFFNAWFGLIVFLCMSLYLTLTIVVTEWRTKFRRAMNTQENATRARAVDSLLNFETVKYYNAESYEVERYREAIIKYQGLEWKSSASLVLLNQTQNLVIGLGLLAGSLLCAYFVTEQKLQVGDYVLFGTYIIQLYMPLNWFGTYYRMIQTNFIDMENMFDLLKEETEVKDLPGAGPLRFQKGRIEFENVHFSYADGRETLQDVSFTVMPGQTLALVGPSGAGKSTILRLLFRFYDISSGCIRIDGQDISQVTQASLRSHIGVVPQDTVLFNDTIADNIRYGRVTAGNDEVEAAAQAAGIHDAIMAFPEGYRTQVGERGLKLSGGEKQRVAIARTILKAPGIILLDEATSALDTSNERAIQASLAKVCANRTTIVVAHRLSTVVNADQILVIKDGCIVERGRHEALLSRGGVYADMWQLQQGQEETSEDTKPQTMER
ABCB6 blocker 1 = human ABCB6 transporter inhibition; shares compounds with ABCB6 inh 2; K562-ABCB6 porphyrin accumulation, flow cytometry, 1 h; active compounds read low; ratio response (% of DMSO), % at 10 µM; 700 tested, under 10 active; AID 602430;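 active = repeat-averaged ratio response below 75% of DMSO, the collection mean minus 3 SD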;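 note: median porphyrin fluorescence at 575 nm with 488 nm excitation from mitochondria; lower ratio means less porphyrin signal so ABCB6 inhibition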
* = called active by the depositor; · = not tested or not shown.

SMILES | MC4R antag cAMP | MC4R ag barr | Exocytosis inh | hiPSC survival | Tb MetRS inh | ABCB6 inh 2 | ABCB6 blocker 1
COc1ccc(CC(=O)Nc2c3c(nn2-c2ccccc2C)CS(=O)C3)cc1 (centres undefined) | 2 | 0 | 1 | -1 | 0 | 59* | 99
CCOCC(=O)Nc1cc(C)on1 | 5 | -1 | -5 | 0 | -1 | 95 | ·
CCn1c(=O)n(CC)c2cc(N3CCCC3)c(NC(=O)c3ccccc3C)cc21 | -10 | 0 | -2 | 1 | -1 | 64* | 98
S=c1[nH]nc(COc2ccccc2)n1/N=C/c1ccccc1Cl | 26 | 4 | -6 | 0 | -1 | 99 | ·
COc1cccc(-c2ccc(C#N)c(OC(=O)c3ccc(Cl)cc3)n2)c1 | 12 | -2 | -1 | -1 | -1 | 109 | ·
COc1cccc(-c2nnc(-c3ccco3)o2)c1 | -3 | 0 | -1 | -2 | -1 | 67* | 97
Clc1ccc(Cl)c(OCCN2CCCC2)c1 | 11 | -3 | -22 | 0 | 0 | 49* | 105
CCc1ccc(C(O)c2ncc(-c3ccccc3OC)[nH]2)cc1 (centres undefined) | 9 | 0 | -5 | -1 | 0 | 73* | 98
CCN(c1cccc(C(F)(F)F)c1)S(=O)(=O)c1ccc2c(c1)CCN2C(=O)C1CC1 | 8 | -1 | 8 | -4 | 0 | 72* | 101
CC(=O)Nc1ccc(C(=O)N2CCCCC2c2cc(C(=O)Nc3ccccc3Cl)no2)cc1 (centres undefined) | 14 | 0 | -3 | 2 | 0 | 102 | ·
O=c1c2ccccc2c(-c2ccccc2)nn1-c1cc(Cl)ccc1[N+](=O)[O-] | 5 | -3 | 0 | 4 | -1 | 73* | 100
COc1ccc(NC(=O)c2cccc3cccnc23)cc1S(N)(=O)=O | 8 | 1 | 1 | 0 | 0 | 98 | ·
CSc1ccccc1NC(=O)Nc1cccc(Cl)c1C | -7 | 3 | -3 | 2 | 0 | 98 | ·
NC(c1csc(NC(=O)Nc2ccccc2)n1)C1CCCCC1 (centres undefined) | 7 | -2 | -6 | -3 | 0 | 95 | ·
CSc1ccc(-c2cccc3nncn23)cc1 | -3 | 0 | -1 | 2 | 0 | 65* | 98
Cn1c2ccccc2c2cnn(CC(=O)Nc3ccccc3Br)c(=O)c21 | -5 | 3 | 1 | -1 | -1 | 98 | ·
Cc1cc(OC(F)F)ccc1NC(=S)NCCc1ccccc1 | 8 | -2 | -3 | 0 | 0 | 100 | ·
CCCCNc1oc(-c2ccc(OC)cc2)nc1S(=O)(=O)c1ccccc1 | -4 | -3 | -2 | -2 | 0 | 69* | 99
CCOC(=O)C1(CCOc2ccccc2)CCN(Cc2ccc(NC(C)=O)cc2)CC1 | -1 | 1 | 1 | -2 | -1 | 115 | ·
Cc1cccc(C)c1NC(=O)COC(=O)COc1ccc2c(C)cc(=O)oc2c1 | 13 | 0 | -7 | -1 | -1 | 100 | ·
CC(Sc1nnc(-c2ccncc2)n1C)C(=O)Nc1ccc(N2CCOCC2)cc1 (centres undefined) | -2 | 0 | -1 | 1 | 0 | 69* | 100
Cc1cc(Br)cn2c(Cc3ccccc3)c(-c3ccco3)nc12 | · | · | 15 | 1 | 0 | 104 | ·
CC1(C(=O)Nc2ccc3c(c2)OCO3)Cc2c(-c3cccc(C(N)=O)c3)ccnc2O1 (centres undefined) | -21 | -2 | 11 | 0 | 0 | 104 | ·
O=C(O)/C=C/C(=O)Nc1ccc(Cc2ccc(NC(=O)/C=C/C(=O)O)cc2)cc1 | -3 | 0 | -2 | -1 | 0 | 99 | ·
COCc1cc(C)nc(SCC(=O)N2CCC(C)CC2)c1C#N | -6 | -2 | -4 | 3 | 0 | 58* | 102
COc1ccc(N2CCN(C(CNC(=O)C(=O)NCc3cccs3)c3ccco3)CC2)cc1 (centres undefined) | 16 | -2 | 1 | 0 | 0 | 102 | ·
CC(NC(=O)COc1ccc(/C=N/NS(=O)(=O)c2ccccc2)cc1)c1ccccc1 (centres undefined) | 7 | -2 | 1 | 0 | 0 | 69* | 99
